19 compounds from PubChem BioAssay AID624102 (Broad Institute, 2012) can be followed below.

SMILES strings stand for the structures. Active and inactive are the calls of the source.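 Rule for the calls: active = fitted curve reaches a 35% signal drop at a concentration no higher than twice the top valid dose, in duplicate at both wavelengths; inactive = the rest, including activity in the opposite direction.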

This assay can be described thus: iron-limited Pseudomonas aeruginosa growth inhibition – whole organism, absorbance 405 nm, EDDHA, dry powder, set 8, dose response (AID 624102). To be noted: P. aeruginosa with EDDHA, growth/pyoverdine A405, 24-30 h; series mostly up to 120 µM. Put shortly:
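Material – P. aeruginosa ATCC 15692 cells · Amount – final OD600 0.0000005 bacteria · Buffer or medium – succinate M9 medium, pH 7.0, with 2 µM EDDHA iron chelator · Incubation – 24-30 h exposure, 37 °C · Signal – absorbance at 405 nm reflecting pyoverdine production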
Turning to `COCCOCCC(C#N)c1ccc(Cl)cc1` (centres undefined), the outcome was inactive. On to `COCCC(C#N)c1ccc(Cl)cc1` (centres undefined), for which the call was inactive. Then `N#Cc1cccc(C(C#N)c2ccc(F)cc2)n1` (centres undefined), with “inactive”; and `N#CC(c1ccc(Cl)cc1)N1CCCC1` (centres undefined), with “inactive”. Then `CCCCC(c1ccc(Cl)cc1)c1nn[nH]n1` (centres undefined), with “inactive”; and `COCCC(C#N)c1ccc(F)cc1` (centres undefined), with “inactive”. As to `CCCCC(C#N)c1ccc(F)cc1` (centres undefined), the outcome was inactive. With `N#CC(c1ccc(C(F)(F)F)c(Cl)n1)c1ccccc1OC(F)(F)F` (centres undefined), the result was inactive. On to `Clc1ccc(C(c2cccc(Cl)n2)c2nn[nH]n2)cc1` (centres undefined), for which the result was inactive. With `N#CC(c1ccc(Cl)cc1)c1ccccn1` (centres undefined), the compound was called inactive. Take `COCCNC(C#N)c1ccc(Cl)cc1` (centres undefined): the outcome was inactive. In the case of `CCCCC(C#N)c1ccc(Cl)cc1` (centres undefined), the result was inactive.

For `N#CC1c2ccc(Cl)cc2CCc2cccnc21` (centres undefined), the outcome was inactive. Then `CCCCC(C#N)c1ccccn1` (centres undefined), with “inactive”. Consider `COCCOCCC(C#N)c1ccc(F)cc1` (centres undefined), for which the compound was classed as inactive. `N#CC(c1ccc(F)cc1)c1cccc(Cl)n1` (centres undefined): the compound was classed as inactive. Then `CCCCC(C#N)c1ccc(Cl)cn1` (centres undefined), with “inactive”; and `CN(C)CCCC(C#N)c1ccc(F)cc1` (centres undefined), with “inactive”; and `CCCCC(C#N)c1ccc(F)cn1` (centres undefined), with “inactive”.
